Rows were chosen to be rich in hits. Some 3% of all compounds tested hit in one or more screens of this group.
SENP6 block – SENP6 protease inhibition; inhibition, % at 10 µM; hit rate 1.8% among 330,000; Q9GZR1; Recombinant SENP6 catalytic domain, aminoluciferin luminescence;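 active = inhibition above about 50% at the single tested dose, limit read from the data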;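 note: plate controls were DMSO wells with enzyme for no effect and DMSO wells lacking enzyme for full effect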
Apaf-1 inh – inhibitors of human Apaf-1 apoptosome; reconstituted apoptosome caspase-3 activity, DEVD-Rh110 fluorescence; inhibition, % at 20 µM; hit rate 0.71% among 330,000; AID 489030; active = inhibition of at least 40% at 20 µM;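 note: plate controls were DMSO wells for no effect and DEVD-CHO caspase inhibitor wells for full effect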
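System – cell-free apoptosome with Apaf-1, procaspase-3 and caspase-9 · Buffer or medium – pH 7.5 Hepes buffer with CHAPS, BSA, DTT · Also added – cytochrome c with DEVD-Rh110 · Times – 30 min compound preincubation, 50 min activation, room temperature · Technique – Rh110 fluorescence intensity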
SENP8 block-1 – blocks human SENP8 cleavage of Nedd8 substrate; Q96LD8; recombinant SENP8, Nedd8 substrate fluorescence; inhibition, % at 20 µM; hit rate 0.64% among 360,000; AID 602440; in the data active = inhibition mostly above about 40%, no sharp cut-off; inactive = mostly below about 27%
UBC13 inh – human UBC13 polyubiquitination inhibition. inhibition, % at 20 µM. P61088. UBC13 polyubiquitin chain formation, TR-FRET. hit rate 0.47% among 330,000; in the data active = inhibition above about 45%, passing the limit was not always enough; inconclusive = no clear call, values can overlap the other calls
SENP8 block-2 – inhibitors of human SENP8 protease; hit rate 1.2% among 330,000; AID 2540; Q96LD8; inhibition, % at 10 µM; purified SENP8, Z-RLRGG-aminoluciferin cleavage, luminescence; in the data active = inhibition above about 50%
SENP7 block – blocks the human protease SENP7. Q9BQF6. recombinant SENP7, Z-RLRGG-aminoluciferin luminescence, 40 min. inhibition, % at 5 µM. hit rate 1.5% among 330,000. AID 434973;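 active = inhibition above about 50% at the single test dose, limit read from the data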;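 note: plate controls were DMSO with enzyme for no effect and no enzyme buffer wells for full effect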
Target sequence (Q9BQF6 706-1050 limits assumed): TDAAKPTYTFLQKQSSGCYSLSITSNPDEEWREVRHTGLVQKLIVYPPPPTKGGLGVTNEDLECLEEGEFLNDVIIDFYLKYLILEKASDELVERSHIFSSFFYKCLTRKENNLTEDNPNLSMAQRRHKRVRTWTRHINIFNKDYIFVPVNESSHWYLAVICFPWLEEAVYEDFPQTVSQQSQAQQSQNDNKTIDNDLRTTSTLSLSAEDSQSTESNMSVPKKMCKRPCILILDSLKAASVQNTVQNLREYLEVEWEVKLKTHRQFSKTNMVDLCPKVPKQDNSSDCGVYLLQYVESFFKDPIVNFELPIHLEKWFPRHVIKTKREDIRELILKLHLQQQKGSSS
Casp3 UBC13 ctr – counter-screen for UBC13 inhibitors: human caspase-3 inhibition. hit rate 4% among 1,400. inhibition, % at 20 µM. Recombinant caspase-3, Caspase-Glo 3/7 luminescence, 60 min. shares compounds with UBC13 inh;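 active = mean inhibition across replicates above about 26%, limit read from the data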;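 note: plate controls were DMSO with caspase-3 for no effect and DMSO wells lacking enzyme for full effect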
UBC13 confirm – confirmation of human UBC13 polyubiquitin inhibitors; shares compounds with UBC13 inh; UBC13 polyubiquitination, TR-FRET, biochemical; inhibition, % at 10 µM; hit rate 68% among 1,400; AID 488859; in the data active = inhibition above about 45%; inconclusive = no clear call, values can overlap the other calls
Numbers without * were called inactive; ? = inconclusive; · = not tested or not shown.

SMILES	SENP6 block	Apaf-1 inh	SENP8 block-1	UBC13 inh	SENP8 block-2	SENP7 block	Casp3 UBC13 ctr	UBC13 confirm
COc1ccc(N(C(=O)c2snc(C(N)=O)c2N)C(C(=O)NC2CCCC2)c2cccs2)cc1OC (centres undefined)	2.3	1.0	-132.3	64.4*	4.4	0.2	1.0	35.2
CCCc1nnc(NC(=O)c2nc(S(=O)(=O)Cc3cccc(C)c3)ncc2Cl)s1	-10.5	-5.7	11.8	54.4*	-7.5	-6.7	5.3	61.6*
O=C(NCC1CCCCC1)C1(CC2CC(c3ccc(Cl)cc3)=NO2)CCNCC1 (centres undefined)	-1.6	13.5	11.4	46.5*	-5.7	-2.4	3.2	46.9*
COc1ccc(-c2ccc3c(c2)O[C@H](CN(C)C(=O)Nc2ccccc2F)[C@@H](C)CN([C@H](C)CO)S3(=O)=O)cc1	·	·	1.6	·	·	·	·	·
O=C1c2cccc3cccc(c23)C(=O)N1CCN1CCN(CC(O)COCc2ccc(Cl)cc2)CC1 (centres undefined)	-8.1	1.3	7.4	98.1*	0.6	-6.1	-3.6	108.4*
CCOc1ccc(N(C(=O)c2snc(C(N)=O)c2N)C(C(=O)NC2CCCC2)C(C)C)cc1 (centres undefined)	-8.5	29.0	-105.6	69.7*	0.5	1.9	5.0	78.5*
O=C(NCc1ccccc1)c1cc(C2CCCCN2S(=O)(=O)c2ccccc2)on1 (centres undefined)	·	·	11.8	·	·	·	·	·
O=C(Nc1nc(=O)c2ccccc2s1)c1ccc(Cl)cc1	6.5	-28.3	24.5	6.5	-21.8	26.9	·	·
CCOC(=O)[C@]12CCCC=C1N(Cc1cccc3ccccc13)C(=O)[C@H](CC(=O)NCc1ccc(OC)c(OC)c1)C2	·	·	16.3	·	·	·	·	·
Cc1ccc(C(=O)N/C(=C\c2ccc(-c3cccc([N+](=O)[O-])c3)o2)C(=O)NCCCN(C)C)cc1	-40.5	0.9	17.1	48.4*	2.4	8.4	-2.0	63.0*
O=C1c2cccc3cccc(c23)C(=O)N1CCN1CCN(CC(O)COc2ccc3ccccc3c2)CC1 (centres undefined)	-22.3	18.3	-1.3	105.4*	-10.5	-2.4	-2.4	112.0*
CC1Sc2ccc(C(=O)N(CCc3ccccc3)Cc3ccccc3)cc2NC1=O (centres undefined)	·	·	2.9	·	·	·	·	·
CCCCCN=C(N)N/N=C/c1c[nH]c2ccc(OC)cc12	-21.7	78.2*	1.2	107.1*	-10.4	8.3	-4.8	111.1*
O=C1Nc2ccccc2C1=Nc1cccc([N+](=O)[O-])c1	-6.6	1.4	13.2	-3.8	-4.4	2.1	·	·
O=C(Nc1ccc(S(=O)(=O)N2CCOCC2)cc1)c1ccc([N+](=O)[O-])cc1Cl	-6.3	6.0	11.7	-2.5	-0.3	-1.5	·	·
COc1ccc(C=Nc2cccc3c(=O)[nH][nH]c(=O)c23)c2ccccc12	4.1	-6.2	-217.0	-3.6	2.8	2.9	·	·
NC(=S)N=Nc1c(O)n(Cc2ccc(Br)cc2)c2ccccc12	-13.6	11.0	25.6	45.8*	-9.0	-5.0	-1.7	38.5
CC1C(=O)OC2C1CCC1(C)C3(C)C(=O)C=CC213 (centres undefined)	·	·	25.6	·	·	·	·	·
C#CCOCCOCCOCCNc1nc(N2CCN(C(=O)CCCCCCCCCCNC(=O)[C@@H](CCC(=O)O)n3cc(CCCCCN)nn3)CC2)nc(N2CCN(C(=O)CCCCCCCCCCNC(=O)[C@@H](CCC(=O)O)n3cc(CCCCCN)nn3)CC2)n1	6.1	35.7	0.3	45.4*	3.1	-1.4	1.6	36.3
Cc1cccc(C)c1NC(=O)Cn1c(=O)n(CCCC(=O)NC2CCN(Cc3ccccc3)CC2)c(=O)c2ccccc21	-13.7	1.9	14.9	84.8*	-0.8	1.4	-1.8	104.9*

Source: PubChem
